# What was measured:
# RIF tumors = assay: In vivo photosensitizing; set-up: species or system C3H mice
# RIF tumor cells = assay: In vitro photosensitizing efficacy; format: cell-based; conditions: for in vitro photosensitizing ability: lower light and drug doses, RIF cells; for in vitro photosensitizing ability (comparative): 24 h post-incubation, light dose 6.0 J/cm^2, drug concentration 1.0 μM and higher, 700 nm
# Outline: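 RIF cells were grown in α-MEM with 10% FCS and plated at 5 × 10³ cells/well overnight. Test compound was added at varied concentrations for 24 h at 37°C in the dark, then replaced with drug-free medium. Cells were irradiated with a 700 nm dye laser (3.2 mW/cm², 0-6 J/cm²) and kept 48 h in the dark. MTT was added for 4 h, followed by DMSO and a 560 nm read. Survival was expressed as % of the drug-no-light control, with 4 replicate wells.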
# [1] = Biodistribution of 124I-labeled compounds; format: in vivo, C3H mice bearing RIF tumors
# Outline: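 RIF cells (3 × 10⁵ in 30 μl complete α-MEM) were implanted s.c. in the axilla of C3H mice and grown to 4-5 mm diameter (~5 days). The 124I-labelled test compound, in saline with 10% ethanol, was given via tail vein at 50-200 μCi. Thyroid uptake was not blocked. 3-4 mice per time point were killed at 24-96 h. Organs, blood and tail were weighed and gamma-counted, giving %ID/g.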
# [2] = dose 2μmol/kg, 705 nm, 135 J/cm^2, 75 mW/cm^2
# [3] = 24h PI, C3H mice bearing RIF tumors, i.v. 50-200 uCi
compound,measurement,setting,value
"CCc1c(C)c2cc3nc(cc4[nH]c(c5c6nc(cc1[nH]2)C(C)=C6C(=O)C5)[C@@H](CCC(=O)OC)[C@@H]4C)C(C)=C3C(C)OCc1cccc(I)c1 (stereo partly shown) [compound 1, 3-{1’- (3-iodobenzyloxy)ethyl}pyropheophorbide-a methyl ester]",mice tumor free on day 60,"RIF tumors; dose 1.5 μmol/kg i.v., 665 nm, 135 J/cm^2, 75 mW/cm^2 at 24 h post injection, 5 mice/group",4/5
"CCCCCCN1C(=O)C2=C(C)c3cc4[nH]c(cc5nc(cc6[nH]c(c(c2n3)C1=O)[C@@H](CCC(=O)OC)[C@@H]6C)C(C)=C5C(C)OCc1cccc(I)c1)c(C)c4CC (stereo partly shown) [compound 4, 3-{1’- (3-iodobenzyloxy)ethyl}purpurin-18-N-hexylimide methyl ester]",in vitro photosensitizing ability,RIF tumor cells,ineffective
same,toxicity after PDT treatment,RIF tumors; [2],toxic and all mice died within 24 h PDT treatment
"CCCCCCOC(C)C1=C(C)c2cc3[nH]c(c4c5nc(cc6[nH]c(cc1n2)c(C)c6CC)C(C)=C5C(=O)N(Cc1cccc(I)c1)C4=O)[C@@H](CCC(=O)OC)[C@@H]3C (stereo partly shown) [compound 5, 3-{1’- (Hexyloxy)ethyl}purpurin-18-N-(3-iodo)benzylimide methyl ester]",in vitro photosensitizing ability (comparative),RIF tumor cells,more effective than the structural isomer 4
same,in vitro photosensitizing ability,RIF tumor cells,ineffective
same,in vivo PDT activity,RIF tumors; [2],did not show any significant activity
same,in vivo PDT activity,"RIF tumors; doses 2.5 and 3.0 μmol/kg, 705 nm, 135 J/cm^2, 75 mW/cm^2",quite effective
"CCc1c(C)c2cc3nc(cc4[nH]c(c5c6nc(cc1[nH]2)C(C)=C6C(=O)N(Cc1cccc(I)c1)C5=O)[C@@H](CCC(=O)OC)[C@@H]4C)C(C)=C3C(C)OC (stereo partly shown) [compound 10, 3-{1’- (methoxy)ethyl}purpurin-18-N-(3-iodo)benzylimide methyl ester]",in vitro photosensitizing ability (comparative),RIF tumor cells,enhanced efficacy over the isomers 4 and 5
same,tumor uptake (abstract statement),[1]; methyl ether analog versus purpurinimide 5,improved tumor uptake
same,"in vivo PDT efficacy, fold less effective over the lead compound 1","RIF tumors; 705 nm (10), 135 J/cm^2, 75 mW/cm^2, 24 h post-injection",at least 1.5 fold
same,in vivo PDT activity compared with hexyl ether analog 5,"RIF tumors; doses of 1.0 and 2.5 mmol/kg, 705 nm, 135 J/cm^2, 75 mW/cm^2, 24 h post-injection",enhanced activity
^124I- labeled analog of 3-{1’- (3-iodobenzyloxy)ethyl}purpurin-18-N-hexylimide methyl ester [compound 8],liver uptake in comparison of the 124I-analog of pyropheophorbide 1,[1]; [3],32 fold
same,spleen uptake in comparison of the 124I-analog of pyropheophorbide 1,[1]; [3],85 fold
